Activity calls are given as the source filed them.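 Rule for the calls, unless noted: active = signal rise over 3 SD above mean of control wells given weak agonist, in both repeats and first screen; inactive = the rest.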
tested on: not listed separately; experiment: calcium flux inhibitors in TRPC4/5HT1a cells, confirmation, counter-screen for TRPC4 inhibitor project, cell-based, second counter screen, HEK293 TRPC4/5HT1a, Fluo-4 (AID 434978;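 active = primary screen active whose calcium signal fell more than 3 SD beyond the full-serotonin control mean in both duplicate plates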;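 for outcome: serotonin given first at submaximal then at maximal dose after compound preincubation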); details: Fluo-4 calcium flux, at 10 µM, serotonin added to trigger calcium flux; active compounds read high
Summary of the method: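 System: HEK293 line stably carrying TRPC4 plus 5HT1a receptor; benchmarks: maximal serotonin stimulation controls; measured by: Fluo-4 calcium flux, kinetic fluorescence; reagent: sequential submaximal then ECmax serotonin stimulation; times: compound 110 s, submaximal serotonin 110 s, ECmax serotonin read 110 s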

**Q.** Which inhibition does the source give for `CCCN1CN(Cc2ccco2)c2nc3ccccc3n2C1` here?
**A.** The inhibition was 25% (active).

**Q.** Which inhibition does the source give for `O=C(O)c1ccc(CSc2nc(-c3ccc(Cl)cc3)cc(C(F)(F)F)n2)cc1` here?
**A.** Its inhibition is 19.2% (active).

**Q.** For `CCCCc1nc2ccccc2c(N)c1CCC` (tested in a mixture with another compound), which inhibition is on record?
**A.** Its inhibition is 32.6% (active).

**Q.** Which inhibition does the source give for `CCOC(=O)c1c(NC(=O)/C=C/C(=O)O)sc(C)c1-c1ccc(C(C)(C)C)cc1` here?
**A.** The inhibition was -6.26% (active).

**Q.** For `C=C(C)Cn1c(SCC)nc2ccccc2c1=O`, which inhibition is on record?
**A.** Its inhibition is 21.3% (active).

**Q.** For `O=C(Nc1ccccc1N1CCN(C(=O)c2ccc(Cl)cc2)CC1)c1cccc([N+](=O)[O-])c1`, which inhibition is on record?
**A.** The inhibition was 36.6% (active).

**Q.** Which outcome does the source give for `CCOC(=O)C1(CCc2ccccc2)CCN(Cc2ccccn2)CC1` here?
**A.** The outcome was “inactive”.

**Q.** Which inhibition does the source give for `c1csc(CNc2nc(-c3cccs3)nc3ccccc23)c1` here?
**A.** Its inhibition is 29.7% (active).

**Q.** With `O=C(c1cccc(C(=O)N2CCN(c3ccccc3)CC2)c1)N1CCN(c2ccccc2)CC1` as the compound, how does the inhibition read?
**A.** Its inhibition is 26.9% (active).

**Q.** For `CCCCN(CCCC)/C(N)=N/c1nc(C)cc(C)n1`, which inhibition is on record?
**A.** The inhibition was 35.1% (active).

**Q.** Which inhibition does the source give for `O=C(C1CCN(CC2CC=CCC2)CC1)N(CCc1ccccc1)Cc1ccccc1` (stereo not given) here?
**A.** The inhibition was 40.1% (active).

**Q.** With `CCOC(=O)c1c(NC(=O)C2CC(Cl)=CCC2C(=O)O)sc2c1CCCCC2` (stereo not given) as the compound, how does the inhibition read?
**A.** Its inhibition is 31.8% (active).

**Q.** For `COc1ccc(C)cc1N(C(=O)c1snc(C(N)=O)c1N)C(C(=O)NC1CCCCC1)c1ccc(C)o1` (stereo not given), which inhibition is on record?
**A.** The inhibition was 19.6% (active).

**Q.** With `CCOC(=O)c1c(N)sc(C(O)(C(F)(F)F)C(F)(F)F)c1-c1ccccc1` as the compound, how does the inhibition read?
**A.** The inhibition was 36.8% (active).

**Q.** With `CNc1nc(NCc2ccccc2)c2ccccc2n1` as the compound, how does the inhibition read?
**A.** Its inhibition is 26.9% (active).

tested on: TRPC4 (mouse), co-expressed with 5HT1a in HEK293; experiment: calcium flux potentiators in TRPC4/5HT1a cells, confirmation, counter-screen for TRPC4 potentiator project, cell-based, second counter screen, HEK293 TRPC4/5HT1a, Fluo-4 (AID 434979); details: Fluo-4 calcium flux, at 10 µM, serotonin added at its EC20 dose; active compounds read high

**Q.** For `CN(C)CCCN(Cc1cc2cc3c(cc2[nH]c1=O)OCO3)C(=S)NCc1ccco1`, which outcome is on record?
**A.** Its outcome is “inactive”.

**Q.** Which outcome does the source give for `Cc1cc(OCC(=O)Nc2ccc(N3CCN(C)CC3)cc2)ccc1Cl` here?
**A.** The outcome was “inactive”.

**Q.** With `O=C(Nc1ccccc1Oc1cccnc1)C1CCCN(Cc2ccc(F)cc2)C1` (stereo not given) as the compound, how does the outcome read?
**A.** Its outcome is “inactive”.

**Q.** For `Cc1ncsc1CCOC(=O)c1cccc([N+](=O)[O-])c1`, which outcome is on record?
**A.** The outcome was “inactive”.

**Q.** Which outcome does the source give for `N#C/C(=N\Nc1cccc([N+](=O)[O-])c1)C(=O)c1ccc(Br)cc1` here?
**A.** The outcome was “inactive”.

**Q.** With `CC(NC(=O)c1ccco1)C(c1cccs1)N1CCN(c2ccccc2)CC1` (stereo not given) as the compound, how does the outcome read?
**A.** The outcome was “inactive”.

**Q.** For `O=C(Cc1ccccc1[N+](=O)[O-])OCc1cccc([N+](=O)[O-])c1`, which outcome is on record?
**A.** Its outcome is “inactive”.

**Q.** Which outcome does the source give for `CCOc1cc(CNCCCN2CCOCC2)cc(Br)c1OCc1ccccc1Cl` here?
**A.** The outcome was “inactive”.

**Q.** With `O=C(NCCN1CCOCC1)c1cc2sccc2n1Cc1ccc(F)cc1` as the compound, how does the outcome read?
**A.** The outcome was “inactive”.

**Q.** Which outcome does the source give for `Cn1c(-c2ccc(F)cc2)cnc1NCc1ccc(F)cc1F` here?
**A.** Its outcome is “inactive”.

**Q.** With `Cc1[nH]c2ccc(C(=O)OC(C)C(=O)N(C)c3ccccc3)cc2c1C` (stereo not given) as the compound, how does the outcome read?
**A.** Its outcome is “inactive”.

**Q.** Which outcome does the source give for `COc1cc(/C=C2\SC(=O)N(c3ccccc3Cl)C2=O)cc([N+](=O)[O-])c1O` here?
**A.** Its outcome is “inactive”.

**Q.** For `Cc1ccc2nc(C)cc(Nc3ccc4c(c3)OCCO4)c2c1`, which outcome is on record?
**A.** The outcome was “inactive”.

**Q.** For `CC1CCN(CCCOc2ccc(OCc3ccccc3)cc2)CC1`, which outcome is on record?
**A.** The outcome was “inactive”.

**Q.** Which outcome does the source give for `COCCn1c(SCC(=O)c2ccccc2)nc2ccccc2c1=O` here?
**A.** The outcome was “inactive”.

**Q.** Which outcome does the source give for `O=C(c1ccco1)N1CCN(C/C=C/c2ccccc2)CC1` here?
**A.** Its outcome is “inactive”.

**Q.** Which outcome does the source give for `Nc1cc(N2CCCCC2)c([N+](=O)[O-])cc1Cl` here?
**A.** The outcome was “inactive”.

**Q.** Which outcome does the source give for `Cc1cc(Cl)c2oc(C(=O)N(C)Cc3nccn3C)c(C)c2c1` here?
**A.** Its outcome is “inactive”.

**Q.** For `COc1ccccc1C(=O)Nc1ccc2c(c1)CCCN2C(=O)c1cccs1`, which outcome is on record?
**A.** Its outcome is “inactive”.

**Q.** With `COCCNc1c2c(nc3ccccc13)CCC2` as the compound, how does the outcome read?
**A.** Its outcome is “inactive”.

**Q.** With `Cc1onc(-c2c(F)cccc2Cl)c1C(=O)N(C)CC(=O)Nc1cccc(F)c1` as the compound, how does the outcome read?
**A.** Its outcome is “inactive”.

**Q.** Which outcome does the source give for `Cc1cc(C)c(S(=O)(=O)c2ccccc2C)c(OCC(C)(C)C)n1` here?
**A.** The outcome was “inactive”.

**Q.** With `CCCn1c(=O)c2ccccc2n2c(SCCOc3ccccc3)nnc12` as the compound, how does the outcome read?
**A.** Its outcome is “inactive”.

**Q.** With `CCOc1ccccc1N(C(=O)c1snc(C(N)=O)c1N)C(C(=O)NCc1ccccc1)c1ccc(O)cc1` (stereo not given) as the compound, how does the outcome read?
**A.** Its outcome is “inactive”.

**Q.** With `Cc1oc(-c2ccoc2)nc1CN(Cc1ccccc1)CC1CC1` as the compound, how does the outcome read?
**A.** The outcome was “inactive”.

**Q.** Which outcome does the source give for `CCCN1CN(Cc2ccco2)c2nc3ccccc3n2C1` here?
**A.** The outcome was “inactive”.

**Q.** Which outcome does the source give for `O=C(O)c1ccc(CSc2nc(-c3ccc(Cl)cc3)cc(C(F)(F)F)n2)cc1` here?
**A.** Its outcome is “inactive”.

**Q.** Which outcome does the source give for `CCCCc1nc2ccccc2c(N)c1CCC` (tested in a mixture with another compound) here?
**A.** Its outcome is “inactive”.

**Q.** With `CCOC(=O)c1c(NC(=O)/C=C/C(=O)O)sc(C)c1-c1ccc(C(C)(C)C)cc1` as the compound, how does the outcome read?
**A.** The outcome was “inactive”.

**Q.** With `C=C(C)Cn1c(SCC)nc2ccccc2c1=O` as the compound, how does the outcome read?
**A.** The outcome was “inactive”.

**Q.** Which outcome does the source give for `O=C(Nc1ccccc1N1CCN(C(=O)c2ccc(Cl)cc2)CC1)c1cccc([N+](=O)[O-])c1` here?
**A.** The outcome was “inactive”.

**Q.** With `CCOC(=O)C1(CCc2ccccc2)CCN(Cc2ccccn2)CC1` as the compound, how does the outcome read?
**A.** Its outcome is “inactive”.

**Q.** Which outcome does the source give for `c1csc(CNc2nc(-c3cccs3)nc3ccccc23)c1` here?
**A.** Its outcome is “inactive”.

**Q.** Which outcome does the source give for `O=C(c1cccc(C(=O)N2CCN(c3ccccc3)CC2)c1)N1CCN(c2ccccc2)CC1` here?
**A.** Its outcome is “inactive”.

**Q.** With `CCCCN(CCCC)/C(N)=N/c1nc(C)cc(C)n1` as the compound, how does the outcome read?
**A.** The outcome was “inactive”.

**Q.** Which outcome does the source give for `O=C(C1CCN(CC2CC=CCC2)CC1)N(CCc1ccccc1)Cc1ccccc1` (stereo not given) here?
**A.** Its outcome is “inactive”.

**Q.** For `CCOC(=O)c1c(NC(=O)C2CC(Cl)=CCC2C(=O)O)sc2c1CCCCC2` (stereo not given), which outcome is on record?
**A.** Its outcome is “inactive”.

**Q.** For `COc1ccc(C)cc1N(C(=O)c1snc(C(N)=O)c1N)C(C(=O)NC1CCCCC1)c1ccc(C)o1` (stereo not given), which outcome is on record?
**A.** Its outcome is “inactive”.

**Q.** With `CCOC(=O)c1c(N)sc(C(O)(C(F)(F)F)C(F)(F)F)c1-c1ccccc1` as the compound, how does the outcome read?
**A.** The outcome was “inactive”.

**Q.** With `CNc1nc(NCc2ccccc2)c2ccccc2n1` as the compound, how does the outcome read?
**A.** Its outcome is “inactive”.

From PubChem BioAssay
